Data reported in ChEMBL document CHEMBL4480402, “3,3'-Disubstituted 5,5'-Bi(1,2,4-triazine) Derivatives with Potent in Vitro and in Vivo Antimalarial Activity” (J Med Chem, 2019).
Converted amounts (≈) assume the structure as drawn.

Assays:
[1] = Kinetic solubility of the compound in phosphate buffer at pH 6.5 after 30 mins by nephelometry; assay type: physicochemical; details: read-out: Kinetic_solubility
In short: (§1)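 Kinetic aqueous solubility determined by nephelometry.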

[2] = Kinetic solubility of the compound in HCL buffer at pH 2 after 30 mins by nephelometry; assay type: physicochemical; details: read-out: Kinetic_solubility; in short: as §1
[3] = Plasma concentration in Swiss mouse at […], iv via bolus administration measured up to 30 mins; assay type: ADME, organism-based
[4] = Plasma concentration in Swiss mouse at […], po via gavage administration measured up to 30 mins; assay type: ADME, organism-based; details: in vivo, 0.5 h
[5] = Plasma concentration in Swiss mouse at 30 mg/kg, po via gavage administration measured at 60 to 120 mins; assay type: ADME, organism-based; details: in vivo
In short: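 Non-fasted male Swiss outbred mice (24–33 g) with free access to food and water, two mice per dose. Dosed by bolus tail-vein IV injection or oral gavage. Blood taken up to 24 h by submandibular bleed or terminal cardiac puncture into tubes with heparin and a stabilization cocktail, at most two samples per mouse. Plasma stored at -20 °C until analysis.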

[6] = Apparent permeability across apical to basolateral side in human Caco2 cells assessed as mass balance; assay type: ADME, cell-based; details: Caco-2, read-out: permeability
[7] = Apparent permeability across basolateral to apical side in human Caco2 cells assessed as mass balance; assay type: ADME, cell-based; details: Caco-2, read-out: permeability
[8] = Apparent permeability across apical to basolateral side in human Caco2 cells; assay type: ADME, cell-based; details: Caco-2

Compound | solubility kinetic at 0.5 h [1] [µg/mL] | solubility kinetic at 0.5 h [2] [µg/mL] | other results
CSc1nncc(-c2cnnc(SC)n2)n1 | 3.1 to 6.3 (≈ 12.3 to 25 µM) | 6.3 to 12.5 (≈ 25 to 49.5 µM) | 
CSc1nncc(-c2cnnc(SCCN(C)C)n2)n1 | 6.3 to 12.5 (≈ 20.4 to 40.4 µM) | 6.3 to 12.5 (≈ 20.4 to 40.4 µM) | concentration at 0.5 h [3]: > 20 nM; Drug uptake [4]: Not Active; Drug uptake [5]: Active; recovery [6]: 85%; recovery [7]: 90%; Papp A→B [8]: 49 ×10⁻⁶ cm/s
CC(C)CSc1nncc(-c2cnnc(SCC(C)C)n2)n1 | 1.6 to 3.1 (≈ 4.75 to 9.21 µM) | 1.6 to 3.1 (≈ 4.75 to 9.21 µM) | 
CCCSc1nncc(-c2cnnc(SCCC)n2)n1 | 3.1 to 6.3 (≈ 10.1 to 20.4 µM) | 3.1 to 6.3 (≈ 10.1 to 20.4 µM) | 
CSc1nncc(-c2cnnc(OCCN(C)C)n2)n1 | 50 to 100 (≈ 170 to 341 µM) | 25 to 50 (≈ 85.2 to 170 µM) | 
CCCCSc1nncc(-c2cnnc(SCCCC)n2)n1 | < 1.6 | < 1.6 | 
CSc1nncc(-c2cnnc(SCCCO)n2)n1 | 50 to 100 (≈ 169 to 337 µM) | 50 to 100 (≈ 169 to 337 µM) | 
COc1nncc(-c2cnnc(OC)n2)n1 | 50 to 100 (≈ 227 to 454 µM) | > 100 | 
CSc1nncc(-c2cnnc(SC3CCCC3)n2)n1 | 6.3 to 12.5 (≈ 20.6 to 40.8 µM) | 6.3 to 12.5 (≈ 20.6 to 40.8 µM) | 
OCCCSc1nncc(-c2cnnc(SCCCO)n2)n1 | 60 to 100 (≈ 176 to 294 µM) | 25 to 50 (≈ 73.4 to 147 µM) | 
COCCSc1nncc(-c2cnnc(SCCOC)n2)n1 | 12.5 to 25 (≈ 36.7 to 73.4 µM) | 12.5 to 25 (≈ 36.7 to 73.4 µM) | 
